Experimental data from ChEMBL document CHEMBL4732206, “Novel diaryl-2H-azirines: Antitumor hybrids for dual-targeting tubulin and DNA” (Eur J Med Chem, 2021).
The source made the active and inactive calls. No cut-off for these calls is given here.

Legend:
[1] = system: HeLa; test: Induction of apoptosis in human HeLa cells assessed as early apoptotic cells at 1 uM incubated for 48 hrs by annexin-V-FITC and PI staining based flow cytometry analysis (reference value: 2.25 %); format: functional
[2] = target: Tubulin (Homo sapiens) (UniProt P68371+Q9H4B7+P0DPH7+P68366+Q13509+Q71U36+P04350+Q3ZCM7+P07437+P68363+Q9BQE3+Q6PEY2+Q13885+Q9BVA1+Q9BUF5); test: Inhibition of tubulin polymerization in human HeLa cells assessed as shrink in cell border at 100 to 200 nM incubated for overnight by DAPI staining based immunofluorescence assay; conditions: dose 100-200 nM
Method in brief: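 HeLa cells were treated overnight with a range of concentrations or DMSO. Cells were fixed in methanol, permeabilized with 0.1% Triton X-100 and blocked in 3% BSA for 1 h. They were stained with α-tubulin monoclonal antibody overnight at 4 °C, then Alexa 488 secondary antibody, with DAPI counterstain for 10 min. Images were taken by confocal microscopy.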

[3] = system: A2780; test: Antitumor activity against human A2780 cells xenografted in Balb/c mouse assessed as tumor growth inhibition administered every two days by caliper analysis; format: functional; conditions: dose 25-50 mg/kg
Method in brief: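 Nude mice carried A2780 cells implanted in PBS in the right flank. When tumors reached 100 mm³, mice were randomized into four groups (n = 10): vehicle, 25 or 50 mg/kg test compound, and PTX 10 mg/kg. Dosing was every two days; vehicle was 10% castor oil and 10% DMSO in PBS. Volume (π/6 × length × width²) and body weight were measured by caliper and scale at each dose. Tumors were excised and weighed at the end.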

[4] = system: A549; test: Antiproliferative activity against human A549 cells assessed as reduction in cell viability incubated for 48 hrs by MTT assay; format: functional, cell-based; conditions: A549, 48 h
Method in brief: (§1)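 Cells were grown in DMEM with 10% FBS and penicillin/streptomycin at 37 °C and 5% CO2. They were seeded for 24 h, then treated with graded concentrations for 48 h. MTT (5 mg/mL) was added for a further 4 h at 37 °C. Formazan was dissolved in DMSO and absorbance read at 570 nm. IC50 was taken from the concentration-response curve.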

[5] = system: HeLa; test: Induction of apoptosis in human HeLa cells assessed as necrotic cells at 8 uM incubated for 48 hrs by annexin-V-FITC and PI staining based flow cytometry analysis (reference value: 0.18 %); format: functional
[6] = system: HeLa; test: Induction of apoptosis in human HeLa cells assessed as late apoptotic cells at 1 uM incubated for 48 hrs by annexin-V-FITC and PI staining based flow cytometry analysis (reference value: 0.23 %); format: functional
[7] = system: HCT-116; test: Antiproliferative activity against human HCT-116 cells assessed as reduction in cell viability incubated for 48 hrs by MTT assay; format: functional, cell-based; conditions: HCT-116, 48 h; method in brief: as §1
[8] = system: HeLa; test: Induction of apoptosis in human HeLa cells assessed as viable cells at 1 uM incubated for 48 hrs by annexin-V-FITC and PI staining based flow cytometry analysis (reference value: 97.34 %); format: functional; conditions: read-out: Activity
[9] = system: HeLa; test: Induction of apoptosis in human HeLa cells assessed as necrotic cells at 1 uM incubated for 48 hrs by annexin-V-FITC and PI staining based flow cytometry analysis (reference value: 0.18 %); format: functional
[10] = system: HeLa; test: Induction of apoptosis in human HeLa cells assessed as early apoptotic cells at 4 uM incubated for 48 hrs by annexin-V-FITC and PI staining based flow cytometry analysis (reference value: 2.25 %); format: functional
[11] = system: HeLa; test: Induction of apoptosis in human HeLa cells assessed as necrotic cells at 4 uM incubated for 48 hrs by annexin-V-FITC and PI staining based flow cytometry analysis (reference value: 0.18 %); format: functional
[12] = system: HeLa; test: Induction of apoptosis in human HeLa cells assessed as viable cells at 2 uM incubated for 48 hrs by annexin-V-FITC and PI staining based flow cytometry analysis (reference value: 97.34 %); format: functional; conditions: read-out: Activity
[13] = system: HeLa; test: Antiproliferative activity against human HeLa cells assessed as reduction in cell viability incubated for 48 hrs by MTT assay; format: functional, cell-based; method in brief: as §1
[14] = system: HeLa; test: Induction of apoptosis in human HeLa cells assessed as late apoptotic cells at 4 uM incubated for 48 hrs by annexin-V-FITC and PI staining based flow cytometry analysis (reference value: 0.23 %); format: functional
[15] = system: Jurkat; test: Induction of DNA damage in human Jurkat cells at 100 to 400 nM incubated for 48 hrs by EB staining based analysis; format: functional, cell-based; conditions: dose 100-400 nM
Method in brief: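 Jurkat cells were exposed to graded concentrations, MMC 200 nM positive control or DMSO for 48 h at 37 °C, with work done in darkness. Cells were embedded in LM agarose on comet slides and lysed for 2 h at 4 °C. Slides were unwound in 1 mM EDTA/200 mM NaOH for 30 min, electrophoresed at 25 V for 15 min, stained with ethidium bromide and imaged by fluorescence microscopy. Tail moment was scored.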

[16] = system: HUVEC; test: Antiangiogenic activity in HUVEC assessed as disruption of capillary structure incubated for 12 hrs by matrigel-based microscopic analysis; format: functional, cell-based; conditions: Homo sapiens, dose 75-150 nM
Method in brief: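 Matrigel polymerized at 37 °C for 2 h, then HUVECs in DMEM were seeded on it. Cells were treated with a range of compound concentrations or DMSO vehicle for 12 h at 37 °C. Capillary-like tubes were photographed through an inverted microscope.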

SMILES: COc1ccc(C2N=C2c2cc(OC)c(OC)c(OC)c2)cc1F (stereo unspecified)
- Activity [1]: 2.86%
- inhibition [2]: Active
- TGI [3]: Dose-dependent effect
- IC50 [4]: 1190 nM
- Activity [5]: 2.14%
- Activity [6]: 1.38%
- IC50 [7]: 630 nM
- viability at 1 µM [8]: 95.5%
- Activity [9]: 0.28%
- Activity [10]: 28.43%
- Activity [11]: 0.56%
- viability at 2 µM [12]: 74.7%
- IC50 [13]: 870 nM
- Activity [14]: 7.52%
- Activity [15]: Active
- Activity [16]: Dose-dependent effect
